Assay [1] has as its system Mus musculus. Briefly: Antitumor effect (3 mg/kg) against EO771 mammary adenocarcinoma in mice measured as Tumor free/total on day 14. The class given is functional. An outline of the steps:
(§1)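 Mice implanted with EO771 mammary adenocarcinoma were dosed once daily for 5 days, starting 1 day after tumor implantation, with 10 mice per group. On day 7 and day 14 the following were recorded: average body weight change in grams, toxic deaths, tumor-free animals and average tumor volume. Volume was calculated as 4/3πr³ in mm³, and T/C is treated/control volume.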

Assay [2] concerns Mus musculus. In words: Antitumor effect (3 mg/kg) against EO771 mammary adenocarcinoma in mice measured as Tumor free/total on day 7. The class given is functional. An outline of the steps:
as §1

The test system of assay [3] is Mus musculus. Briefly: Antitumor effect (3 mg/kg) against EO771 mammary adenocarcinoma in mice measured as T/C(treated/control) on day 7. The class given is functional. In a few lines: as §1
Assay [4] relates to L1210. Briefly: k value for its transport after efflux through L1210 cells. The class given is functional, Mus musculus.
Assay [5] has as its system Mus musculus. Briefly: Antitumor effect (3 mg/kg) against EO771 mammary adenocarcinoma in mice measured as Average weight change on day 7. The class given is functional. In a few lines: as §1
In assay [6] the test system is Mus musculus. In words: Antitumor effect (3 mg/kg) against EO771 mammary adenocarcinoma in mice measured as Average weight change on day 14. The class given is functional. An outline of the steps:
as §1

For assay [7], the system named is L1210. Briefly: Km value for its transport after influx into L1210 cells. The class given is functional, cell-based. Conditions: Mus musculus.
Assay [8] deals with Mus musculus. Briefly: Antitumor effect (3 mg/kg) against EO771 mammary adenocarcinoma in mice measured as Toxic deaths/total on day 14. The class given is functional. In a few lines:
(§2)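 EO771 mammary adenocarcinoma implanted in mice, 10 animals per group. Dosing was once daily for 5 days, starting 1 day after tumor implantation. Toxic deaths were counted over the total on the evaluation day (day 7 or day 14), together with average weight change, tumor volume (4/3πr³, treated/control) and tumor-free animals.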

The test system of assay [9] is Mus musculus. In words: Antitumor effect (3 mg/kg) against EO771 mammary adenocarcinoma in mice measured as T/C(treated/control) on day 14. The class given is functional. In a few lines:
as §1

For assay [10], the system named is Mus musculus. In words: Antitumor effect (3 mg/kg) against EO771 mammary adenocarcinoma in mice measured as toxic deaths out of 10 mice tested. The class given is functional. An outline of the steps: as §2
In assay [11] the test system is Mus musculus. In words: Antitumor effect (36 mg/kg) against EO771 mammary adenocarcinoma in mice measured as Tumor free/total on day 14. The class given is functional. An outline of the steps:
as §1

In assay [12] the test system is Mus musculus. Briefly: Antitumor effect (36 mg/kg) against EO771 mammary adenocarcinoma in mice measured as T/C(treated/control) on day 14. The class given is functional. An outline of the steps: as §1
The test system of assay [13] is Mus musculus. In words: Antitumor effect (36 mg/kg) against EO771 mammary adenocarcinoma in mice measured as average weight change on day 14. The class given is functional. In a few lines:
as §1

Assay [14] relates to L1210. Briefly: The compound was tested for its growth inhibitory activity against L1210 cells. Conditions: Mus musculus. The class given is functional, cell-based.
Assay [15] has as its system Mus musculus. Briefly: Antitumor effect (36 mg/kg) against EO771 mammary adenocarcinoma in mice measured as average weight change on day 7. The class given is functional. An outline of the steps: as §1
Assay [16] deals with Mus musculus. Briefly: Antitumor effect (36 mg/kg) against EO771 mammary adenocarcinoma in mice measured as toxic deaths out of 10 mice tested. The class given is functional. An outline of the steps: as §2
For assay [17], the system named is Mus musculus. Briefly: Antitumor effect (36 mg/kg) against EO771 mammary adenocarcinoma in mice measured as Toxic deaths/total on day 14. The class given is functional. An outline of the steps:
as §2

Assay [18] has as its system Mus musculus. Briefly: Antitumor effect (36 mg/kg) against EO771 mammary adenocarcinoma in mice measured as Tumor free/total on day 7. The class given is functional. An outline of the steps:
as §1

Assay [19] has as its target T1, Dihydrofolate reductase (Mus musculus, UniProt P00375).
T1 sequence (P00375 whole entry): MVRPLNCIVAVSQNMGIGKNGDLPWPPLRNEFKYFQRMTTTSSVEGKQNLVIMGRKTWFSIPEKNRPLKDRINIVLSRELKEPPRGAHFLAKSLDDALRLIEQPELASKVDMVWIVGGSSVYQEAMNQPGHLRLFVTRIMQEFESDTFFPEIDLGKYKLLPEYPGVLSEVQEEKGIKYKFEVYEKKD
Briefly: The compound was tested for its inhibitory activity against dihydrofolate reductase(DHFR) derived from L1210 cells. The class given is cell-based.

Assay [20] has as its system Mus musculus. Briefly: Antitumor effect (36 mg/kg) against EO771 mammary adenocarcinoma in mice measured as T/C(treated/control) on day 7. The class given is functional. An outline of the steps: as §1
Assay [21] has as its system HL-60. Briefly: The compound was tested for its growth inhibitory activity against HL60 cells. The class given is functional, cell-based. Particulars: Homo sapiens.
The test system of assay [22] is CCRF S-180. Briefly: The compound was tested for its growth inhibitory activity against S180 cells. Particulars: Mus musculus. The class given is functional, cell-based.
In assay [23] the target is T2, Thymidylate synthase (Homo sapiens, UniProt P04818). Briefly: The compound was tested for its inhibitory activity against thymidylate synthase(TS) derived from H35F/F cells.
Assay [24] concerns the target T2, Thymidylate synthase. In words: The compound was tested for its inhibitory activity against thymidylate synthase(TS) derived from K562 cells. The class given is cell-based.
Assay [25] addresses T3, Thymidylate synthase (Lactobacillus casei, UniProt P00469).
T3 sequence (P00469 whole entry): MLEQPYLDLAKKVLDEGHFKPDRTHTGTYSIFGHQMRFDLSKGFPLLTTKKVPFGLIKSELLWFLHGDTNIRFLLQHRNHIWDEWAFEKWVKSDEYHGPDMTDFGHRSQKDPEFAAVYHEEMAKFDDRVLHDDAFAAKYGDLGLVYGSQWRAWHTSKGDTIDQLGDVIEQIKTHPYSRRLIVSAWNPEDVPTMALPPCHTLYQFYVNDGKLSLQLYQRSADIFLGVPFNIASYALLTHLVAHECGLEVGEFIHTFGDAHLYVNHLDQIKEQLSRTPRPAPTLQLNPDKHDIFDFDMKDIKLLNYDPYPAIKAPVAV
Briefly: The compound was tested for its inhibitory activity (IC50) against thymidylate synthase(TS) derived from Lactobacillus casei. On the set-up: species or system Lacticaseibacillus casei.

T2 sequence (P04818 whole entry): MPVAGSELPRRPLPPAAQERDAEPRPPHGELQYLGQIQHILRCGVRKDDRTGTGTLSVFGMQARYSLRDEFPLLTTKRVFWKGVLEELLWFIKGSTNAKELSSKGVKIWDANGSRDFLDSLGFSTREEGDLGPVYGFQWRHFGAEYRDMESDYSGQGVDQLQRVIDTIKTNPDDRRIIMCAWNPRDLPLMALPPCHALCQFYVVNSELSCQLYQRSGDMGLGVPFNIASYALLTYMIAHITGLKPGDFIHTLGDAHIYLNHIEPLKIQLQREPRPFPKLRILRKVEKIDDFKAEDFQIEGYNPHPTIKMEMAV

Take `CN(Cc1cnc2nc(N)nc(N)c2n1)c1ccc(C(=O)N[C@@H](CCC(=O)O)C(=O)O)cc1` [METHOTREXATE]: the Tumor free/total in [1] and in [2] was 0 throughout. The results for the T/C in [3] and in assay [9] were 0.74 and 0.79, respectively. The compound also came in with a k in assay [4] of 0.21 min⁻¹. The AWC in assay [5] is reported as -0.4 g; in [6], 0.8 g. The Km in [7] was found to be 4.86 µM. In addition, the Deaths/total in assay [8] was 0. Moreover, in [10], the Toxic deaths is 0.
Take `C#CCN(Cc1cnc2nc(N)nc(N)c2c1C)c1ccc(C(=O)NC(CCC(=O)O)C(=O)O)cc1` (stereo not given): the Tumor free/total in assay [11] and in assay [18] was 2 in each case. The T/C in assay [12] was found to be 0.08; in assay [20], 0.09. Further, the AWC in assay [13] is reported as -0.6 g; in [15], -1.9 g. The concentration for half-maximal inhibition (IC50) in assay [14] is 0.13 nM. Moreover, the k in assay [4] turned out to be 0.24 min⁻¹. In assay [16], this compound displayed a Toxic deaths of 0. In assay [17], this compound gave a Deaths/total of 0. Besides, the Km in assay [7] worked out at 0.57 µM. Moreover, the inhibitory constant (Ki) in assay [19] was determined as 0.00687 nM.
As for `C#CCN(Cc1cnc2nc(N)nc(O)c2c1)c1ccc(C(=O)NC(CCC(=O)O)C(=O)O)cc1` (stereo not given), the IC50 in assay [14] was found to be 1500 nM; in assay [21], 721 nM; in [22] it was 2350 nM; in [23], 90 nM.
Take `C#CCN(Cc1ccc2[nH]c(N)nc(=O)c2c1)c1ccc(C(=O)NC(CCC(=O)O)C(=O)O)cc1` (stereo not given): the half-maximal inhibitory concentration (IC50) was 2610 nM in assay [14], 5290 nM in assay [21] and 1970 nM in assay [22].
Turning to `C#CCN(Cc1ccc2nc(N)nc(O)c2n1)c1ccc(C(=O)NC(CCC(=O)O)C(=O)O)cc1` (stereo not given), the half-maximal inhibitory concentration (IC50) in assay [24] was determined as 2400 nM.
With `C#CCN(Cc1cnc2nc(N)[nH]c(=O)c2n1)c1ccc(C(=O)NC(CCC(=O)O)C(=O)O)cc1` (stereo not given), the IC50 in assay [25] worked out at 3900 nM.
On to `C#CCN(Cc1cnc2nc(N)nc(N)c2c1)c1ccc(C(=O)NC(CCC(=O)O)C(=O)O)cc1` (stereo not given), for which the IC50 in assay [14] was 0.64 nM. The compound further displayed a k in assay [4] of 0.23 min⁻¹. Further, in [7], the Km was 1.8 µM. In addition, the affinity in assay [19] corresponds to a Ki of 0.00585 nM.

Source of the values: ChEMBL document CHEMBL1125287, “Synthesis and antifolate evaluation of the 10-propargyl derivatives of 5-deazafolic acid, 5-deazaaminopterin, and 5-methyl-5-deazaaminopterin” (J Med Chem, 1992).
